The values that follow come from ChEMBL document CHEMBL3352508, “Discovery and early clinical development of 2-{6-[2-(3,5-dichloro-4-pyridyl)acetyl]-2,3-dimethoxyphenoxy}-N-propylacetamide (LEO 29102), a soft-drug inhibitor of phosphodiesterase 4 for topical treatment of atopic dermatitis” (J Med Chem, 2014).

Series [1] has as its target cGMP-dependent 3',5'-cyclic phosphodiesterase (Homo sapiens) (UniProt O00408). Put plainly: Inhibition of PDE2 (unknown origin) at 1 uM.
Another series deals with PBMC. Put plainly: Inhibition of LPS-induced TNFalpha release in human PBMC preincubated for 30 mins before LPS stimulation measured after 18 hrs by TR-FRET assay. It is filed as functional, cell-based. In short, it runs like this: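 PBMCs isolated from buffy coats (blood diluted 1:1 with saline, Lymphoprep). Supernatant TNF-α measured by TR-FRET (665/620 nm). IC₅₀ taken from inhibition curves, with LPS-stimulated and unstimulated wells as controls.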

The target in series [2] is 3',5'-cyclic-AMP phosphodiesterase 4D (Homo sapiens, UniProt Q08499). The series is described as follows: Inhibition of human recombinant PDE4D after 1 hr by SPA in presence of radioactively labeled cAMP. In short, it runs like this:
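Recombinant human PDE4D (NM_006203) incubated 1 h with test compound up to 10 μM, 1 × 10⁻⁵ M cAMP and 0.021 MBq radiolabelled cAMP tracer. Substrate cleavage read by binding of AMP product to SPA beads. IC₅₀ is the molar concentration giving 50% inhibition of cleavage relative to controls, reported as a range.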

Series [3] addresses High affinity 3',5'-cyclic-AMP phosphodiesterase 7A (Homo sapiens) (UniProt Q13946). Put plainly: Inhibition of PDE7 (unknown origin) at 1 uM.
Series [4] addresses Phosphodiesterase 1 (Homo sapiens) (UniProt P54750+Q01064+Q14123). The series is described as follows: Inhibition of PDE1 (unknown origin) at 1 uM. It is filed as protein assay.
Series [5] has as its target Phosphodiesterase 3 (Homo sapiens) (UniProt Q14432+Q13370). The series is described as follows: Inhibition of PDE3 (unknown origin) at 1 uM. Format: protein assay.
Series [6] concerns the target Phosphodiesterase 8 (Homo sapiens) (UniProt O95263+O60658). Put plainly: Inhibition of PDE8 (unknown origin) at 1 uM. Format: protein assay.
Series [7] has as its target High affinity cGMP-specific 3',5'-cyclic phosphodiesterase 9A (Homo sapiens) (UniProt O76083). Put plainly: Inhibition of PDE9 (unknown origin) at 1 uM.
The target in series [8] is Dual 3',5'-cyclic-AMP and -GMP phosphodiesterase 11A (Homo sapiens) (UniProt Q9HCR9). Put plainly: Inhibition of PDE11 (unknown origin) at 1 uM.
In series [9] the target is cAMP and cAMP-inhibited cGMP 3',5'-cyclic phosphodiesterase 10A (Homo sapiens) (UniProt Q9Y233). Put plainly: Inhibition of PDE10 (unknown origin) at 1 uM.
Series [10] has as its target cGMP-specific 3',5'-cyclic phosphodiesterase (Homo sapiens) (UniProt O76074). Put plainly: Inhibition of PDE5 (unknown origin) at 1 uM.
For another series, the system named is Mustela putorius furo. The series is described as follows: Toxicity in ferret assessed as emesis at 0.01 mg/kg, iv measured up to 2 hrs post dose. It is filed as organism-based. Also noted: dose 0.01 mg/kg, route intravenous. Conditions: in vivo. In short, it runs like this:
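Ferrets received the compound intravenously, with vehicle-dosed controls. Animals were caged and watched for 2 h, counting emetic episodes and prodromic signs (nausea). Recorded: number of ferrets retching and vomiting, latency to first retch and first vomit, and numbers of retches and vomits.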

Series [11] in a line: Solubility of the compound in 20 % hydroxypropyl-beta-cyclodextrin in water after 1 hr at room temperature. Format: physicochemical. The gist of the method: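 Compound shaken in the vehicle for 1 h at room temperature, centrifuged, and the supernatant concentration determined by HPLC.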
The nature of series [12]: Solubility of the compound in 0.067 M phosphate buffer at pH 7.4. It is filed as physicochemical. In short, it runs like this:
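Compound shaken in 0.067 M phosphate buffer, pH 7.4, for 24 h at room temperature; after centrifugation, supernatant concentration determined by HPLC.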

Series [13] can be described thus: Solubility of the compound in medium chain triglyceride. It is filed as physicochemical. The gist of the method:
(§1)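 Compound shaken in each vehicle for 24 h at room temperature, centrifuged, and the supernatant concentration determined by HPLC.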

The nature of series [14]: Solubility of the compound in propylene glycol. Format: physicochemical. In short, it runs like this:
as §1

Series [15] can be described thus: AUC (0 to 48 hrs) in human at 2.5 mg/g cream administered as single topical dose up to 7 % body surface area. Format: ADME, organism-based. The arrangement: dose 2.5 mg/g, time < 48 hr. Conditions: plasma, 2500 mg/kg. The gist of the method: (§2)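 Healthy subjects, n = 6 per group, each given a single cutaneous dose of 2.5 mg/g cream. Treated body surface area was escalated (7, 14, 30, 53%) while the amount of cream per cm² was held constant. Plasma Cmax and AUC0–48h are reported as geometric means.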

Series [16] is described as follows: Cmax in human at 2.5 mg/g cream administered as single topical dose up to 14 % body surface area. Particulars: in vivo, 2500 mg/kg. Format: ADME, organism-based. The arrangement: dose 2.5 mg/g. The gist of the method: as §2
The test system of another series is Homo sapiens. The series is described as follows: Toxicity in human assessed as emesis at 2.5 mg/g cream administered as single topical dose up to 7 to 53 % body surface area. Conditions: in vivo, topical_or_ocular. Format: organism-based. The gist of the method: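 First-in-man safety, tolerability and pharmacokinetic study with single ascending and multiple cutaneous doses of 2.5 mg/g cream. Dose was escalated by enlarging the treated body surface area up to 53%, and emesis cases were recorded.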

A short description of series [17]: Solubility of the compound in propylene glycol-water at 25:75 ratio after 24 hrs at room temperature. Format: physicochemical. Particulars: propylene glycol-water 25:75. The gist of the method:
as §1

Series [18] relates to Mus musculus. The series is described as follows: Antiinflammatory activity in topical allergic contact dermatitis mouse model assessed as inhibition of TNFalpha in tissue compound administered topically. Format: functional, organism-based.
Series [19] is described as follows: Solubility of the compound in propylene glycol-water at 50:50 ratio after 24 hrs at room temperature. It is filed as physicochemical. Conditions: propylene glycol-water 50:50. In short, it runs like this:
as §1

Series [20] relates to Mus musculus. Put plainly: Antiinflammatory activity in topical allergic contact dermatitis mouse model assessed as inhibition of TNFalpha in tissue at 0.001 mg administered topically. It is filed as functional.
Series [21] deals with Mus musculus. The series is described as follows: Antiinflammatory activity in topical allergic contact dermatitis mouse model assessed as inhibition of TNFalpha in tissue at 0.1 mg administered topically. Format: functional.
The test system of series [22] is Mus musculus. The series is described as follows: Antiinflammatory activity in topical allergic contact dermatitis mouse model assessed as inhibition of TNFalpha in tissue at 0.01 mg administered topically. It is filed as functional.
Series [23] can be described thus: Cmax in human at 2.5 mg/g cream administered as single topical dose up to 30 % body surface area. It is filed as ADME, organism-based. The arrangement: dose 2.5 mg/g. Particulars: in vivo, 2500 mg/kg. In short, it runs like this:
as §2

Series [24] is described as follows: AUC (0 to 48 hrs) in human at 2.5 mg/g cream administered as single topical dose up to 30 % body surface area. It is filed as ADME, organism-based. Also noted: time < 48 hr, dose 2.5 mg/g. Conditions: plasma, 2500 mg/kg. In short, it runs like this: as §2
A short description of series [25]: Cmax in human at 2.5 mg/g cream administered as single topical dose up to 53 % body surface area. Format: ADME, organism-based. The arrangement: dose 2.5 mg/g. Particulars: in vivo, 2500 mg/kg. In short, it runs like this: as §2
Series [26] can be described thus: Cmax in human at 2.5 mg/g cream administered as single topical dose up to 7 % body surface area. It is filed as ADME, organism-based. The arrangement: dose 2.5 mg/g. Conditions: in vivo, 2500 mg/kg. In short, it runs like this:
as §2

A short description of series [27]: Toxicity in iv dosed ferret assessed as emesis measured up to 2 hrs post dose. Particulars: in vivo. Format: organism-based, Mustela putorius furo. The gist of the method:
(§3)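 Ferrets dosed iv at 0.03–1.0 mg/kg alongside vehicle groups, then observed for 2 h. Recorded: emetic episodes and prodromic signs of nausea, number of animals retching and vomiting, latency to first retch and vomit, and counts of retches and vomits.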

Series [28] can be described thus: AUC (0 to 48 hrs) in human at 2.5 mg/g cream administered as single topical dose up to 53 % body surface area. The arrangement: time < 48 hr, dose 2.5 mg/g. Particulars: plasma, 2500 mg/kg. Format: ADME, organism-based. The gist of the method: as §2
Series [29] is described as follows: Toxicity in iv dosed ferret assessed as signs of nausea measured up to 2 hrs post dose. It is filed as organism-based, Mustela putorius furo. Particulars: in vivo. In short, it runs like this: as §3
Series [30] in a line: AUC (0 to 48 hrs) in human at 2.5 mg/g cream administered as single topical dose up to 14 % body surface area. Format: ADME, organism-based. The arrangement: time < 48 hr, dose 2.5 mg/g. Conditions: plasma, 2500 mg/kg. The gist of the method:
as §2

A short description of series [31]: Solubility of the compound in propylene glycol-water at 75:25 ratio after 24 hrs at room temperature. It is filed as physicochemical. Particulars: propylene glycol-water 75:25. The gist of the method: as §1

Values after ≈ are worked out from the molar mass of the structure shown. Bounds are passed on as bounds.

Sequence of 3',5'-cyclic-AMP phosphodiesterase 4D (Q08499 whole entry): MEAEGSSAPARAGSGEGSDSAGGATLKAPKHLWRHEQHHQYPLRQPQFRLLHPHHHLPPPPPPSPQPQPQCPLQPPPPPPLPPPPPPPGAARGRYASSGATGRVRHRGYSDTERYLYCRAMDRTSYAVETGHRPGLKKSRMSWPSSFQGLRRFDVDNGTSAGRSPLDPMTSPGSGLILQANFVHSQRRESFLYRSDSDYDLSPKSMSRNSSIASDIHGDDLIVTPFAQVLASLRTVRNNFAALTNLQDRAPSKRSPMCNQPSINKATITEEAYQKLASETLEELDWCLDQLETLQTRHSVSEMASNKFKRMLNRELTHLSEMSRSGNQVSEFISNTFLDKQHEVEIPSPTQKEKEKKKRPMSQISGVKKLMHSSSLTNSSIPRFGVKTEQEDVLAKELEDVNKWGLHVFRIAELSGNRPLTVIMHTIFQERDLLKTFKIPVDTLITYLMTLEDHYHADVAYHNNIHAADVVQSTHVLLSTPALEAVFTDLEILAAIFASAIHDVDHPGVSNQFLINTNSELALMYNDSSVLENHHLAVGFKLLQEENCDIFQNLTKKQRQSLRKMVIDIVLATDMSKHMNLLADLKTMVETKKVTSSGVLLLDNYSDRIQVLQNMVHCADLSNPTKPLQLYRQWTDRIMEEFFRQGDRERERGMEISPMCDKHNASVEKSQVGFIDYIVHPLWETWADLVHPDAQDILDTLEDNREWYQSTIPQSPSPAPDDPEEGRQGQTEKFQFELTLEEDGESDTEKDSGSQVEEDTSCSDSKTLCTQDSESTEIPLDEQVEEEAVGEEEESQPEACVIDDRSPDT
Sequence of Phosphodiesterase 8 (Homo sapiens) (O60658 whole entry, looked up): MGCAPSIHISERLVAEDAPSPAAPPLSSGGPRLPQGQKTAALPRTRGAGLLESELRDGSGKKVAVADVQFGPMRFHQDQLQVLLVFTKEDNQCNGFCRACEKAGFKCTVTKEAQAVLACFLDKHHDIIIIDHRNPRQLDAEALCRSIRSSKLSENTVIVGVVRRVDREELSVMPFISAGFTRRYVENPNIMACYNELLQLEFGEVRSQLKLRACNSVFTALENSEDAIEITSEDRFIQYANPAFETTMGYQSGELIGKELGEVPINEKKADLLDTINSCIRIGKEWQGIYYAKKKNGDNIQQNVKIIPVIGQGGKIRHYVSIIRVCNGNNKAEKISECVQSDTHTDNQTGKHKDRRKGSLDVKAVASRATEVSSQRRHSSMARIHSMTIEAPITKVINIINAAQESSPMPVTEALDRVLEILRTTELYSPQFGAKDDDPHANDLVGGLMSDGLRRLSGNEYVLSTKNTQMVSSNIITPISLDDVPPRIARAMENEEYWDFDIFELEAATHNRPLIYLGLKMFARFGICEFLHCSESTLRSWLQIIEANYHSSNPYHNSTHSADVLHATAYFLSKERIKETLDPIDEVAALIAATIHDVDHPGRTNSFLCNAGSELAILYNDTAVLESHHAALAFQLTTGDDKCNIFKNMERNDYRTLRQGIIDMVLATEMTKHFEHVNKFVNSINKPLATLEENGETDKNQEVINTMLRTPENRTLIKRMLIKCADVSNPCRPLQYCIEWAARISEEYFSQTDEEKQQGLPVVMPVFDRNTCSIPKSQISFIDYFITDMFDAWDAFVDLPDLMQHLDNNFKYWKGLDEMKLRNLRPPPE
Sequence of Phosphodiesterase 8 (Homo sapiens) (O95263 whole entry, looked up): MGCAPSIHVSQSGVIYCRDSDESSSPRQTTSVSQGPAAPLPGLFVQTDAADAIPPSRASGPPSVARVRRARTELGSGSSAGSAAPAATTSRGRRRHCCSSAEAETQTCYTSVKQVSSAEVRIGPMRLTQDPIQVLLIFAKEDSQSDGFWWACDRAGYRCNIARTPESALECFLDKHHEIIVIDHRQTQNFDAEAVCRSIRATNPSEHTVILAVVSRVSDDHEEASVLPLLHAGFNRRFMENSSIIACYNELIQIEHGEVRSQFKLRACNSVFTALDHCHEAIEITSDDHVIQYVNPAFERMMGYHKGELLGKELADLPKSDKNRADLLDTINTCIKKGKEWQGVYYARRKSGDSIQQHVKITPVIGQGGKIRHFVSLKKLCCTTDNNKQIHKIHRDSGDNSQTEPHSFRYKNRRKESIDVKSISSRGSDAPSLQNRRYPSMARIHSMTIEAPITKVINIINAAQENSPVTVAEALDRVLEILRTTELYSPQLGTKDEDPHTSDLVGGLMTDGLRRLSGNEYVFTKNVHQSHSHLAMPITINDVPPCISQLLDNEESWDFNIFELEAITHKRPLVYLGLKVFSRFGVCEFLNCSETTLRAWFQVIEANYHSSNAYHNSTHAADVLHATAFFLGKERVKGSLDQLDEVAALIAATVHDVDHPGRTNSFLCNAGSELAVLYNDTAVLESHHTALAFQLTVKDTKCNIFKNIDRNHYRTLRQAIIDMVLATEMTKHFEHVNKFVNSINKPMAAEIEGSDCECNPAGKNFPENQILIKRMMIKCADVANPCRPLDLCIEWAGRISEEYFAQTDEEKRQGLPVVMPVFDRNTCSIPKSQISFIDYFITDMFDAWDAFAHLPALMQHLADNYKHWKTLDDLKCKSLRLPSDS
Sequence of cAMP and cAMP-inhibited cGMP 3',5'-cyclic phosphodiesterase 10A (Homo sapiens) (Q9Y233 whole entry): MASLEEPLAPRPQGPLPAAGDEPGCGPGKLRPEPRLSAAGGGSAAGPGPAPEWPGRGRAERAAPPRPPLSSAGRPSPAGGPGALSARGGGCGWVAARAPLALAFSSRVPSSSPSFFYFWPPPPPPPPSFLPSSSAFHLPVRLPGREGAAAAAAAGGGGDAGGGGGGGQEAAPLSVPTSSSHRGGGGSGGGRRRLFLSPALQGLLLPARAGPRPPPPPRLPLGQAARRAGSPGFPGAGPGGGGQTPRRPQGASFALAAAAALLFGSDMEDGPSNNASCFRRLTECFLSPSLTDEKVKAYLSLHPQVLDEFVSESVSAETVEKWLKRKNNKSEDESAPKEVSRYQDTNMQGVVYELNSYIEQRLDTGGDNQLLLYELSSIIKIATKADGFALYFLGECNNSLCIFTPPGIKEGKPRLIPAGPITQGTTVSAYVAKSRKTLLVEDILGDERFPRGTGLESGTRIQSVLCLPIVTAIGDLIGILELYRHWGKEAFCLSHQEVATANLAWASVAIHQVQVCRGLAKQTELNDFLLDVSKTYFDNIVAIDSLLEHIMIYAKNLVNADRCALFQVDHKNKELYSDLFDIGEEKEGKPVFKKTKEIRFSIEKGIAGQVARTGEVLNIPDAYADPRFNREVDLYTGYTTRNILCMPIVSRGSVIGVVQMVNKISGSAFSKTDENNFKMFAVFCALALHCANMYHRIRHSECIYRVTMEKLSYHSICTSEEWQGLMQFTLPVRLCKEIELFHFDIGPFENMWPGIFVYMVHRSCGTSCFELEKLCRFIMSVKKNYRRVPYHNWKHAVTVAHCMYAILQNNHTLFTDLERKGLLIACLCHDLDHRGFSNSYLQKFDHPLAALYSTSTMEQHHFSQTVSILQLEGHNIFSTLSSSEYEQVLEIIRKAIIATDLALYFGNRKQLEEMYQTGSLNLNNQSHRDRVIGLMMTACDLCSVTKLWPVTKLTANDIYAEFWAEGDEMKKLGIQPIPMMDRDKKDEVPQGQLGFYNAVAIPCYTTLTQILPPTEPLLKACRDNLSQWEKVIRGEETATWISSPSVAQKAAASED
Sequence of Dual 3',5'-cyclic-AMP and -GMP phosphodiesterase 11A (Homo sapiens) (Q9HCR9 whole entry, looked up): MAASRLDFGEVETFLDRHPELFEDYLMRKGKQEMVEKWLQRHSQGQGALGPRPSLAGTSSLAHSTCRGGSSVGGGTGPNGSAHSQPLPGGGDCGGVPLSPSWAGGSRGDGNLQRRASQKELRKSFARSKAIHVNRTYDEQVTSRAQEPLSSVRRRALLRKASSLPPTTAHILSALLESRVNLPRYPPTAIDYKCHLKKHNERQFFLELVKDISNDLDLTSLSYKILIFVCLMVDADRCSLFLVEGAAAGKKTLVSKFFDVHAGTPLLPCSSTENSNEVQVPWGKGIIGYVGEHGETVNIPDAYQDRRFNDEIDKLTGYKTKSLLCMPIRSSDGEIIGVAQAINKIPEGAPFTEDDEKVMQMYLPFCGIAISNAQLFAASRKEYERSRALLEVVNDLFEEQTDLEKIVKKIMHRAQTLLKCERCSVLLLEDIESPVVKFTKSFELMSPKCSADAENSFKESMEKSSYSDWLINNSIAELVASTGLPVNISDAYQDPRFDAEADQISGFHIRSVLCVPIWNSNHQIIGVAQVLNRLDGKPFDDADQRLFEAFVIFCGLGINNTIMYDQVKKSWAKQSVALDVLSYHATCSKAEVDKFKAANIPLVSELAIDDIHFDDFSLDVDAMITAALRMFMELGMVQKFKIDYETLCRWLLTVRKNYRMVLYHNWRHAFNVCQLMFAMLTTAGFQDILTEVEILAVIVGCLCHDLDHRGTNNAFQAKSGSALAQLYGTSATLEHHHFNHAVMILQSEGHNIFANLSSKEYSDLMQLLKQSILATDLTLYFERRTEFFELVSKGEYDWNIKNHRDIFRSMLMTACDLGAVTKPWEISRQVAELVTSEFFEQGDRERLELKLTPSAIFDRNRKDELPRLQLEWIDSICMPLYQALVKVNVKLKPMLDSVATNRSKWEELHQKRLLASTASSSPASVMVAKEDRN
Sequence of High affinity 3',5'-cyclic-AMP phosphodiesterase 7A (Homo sapiens) (Q13946 whole entry): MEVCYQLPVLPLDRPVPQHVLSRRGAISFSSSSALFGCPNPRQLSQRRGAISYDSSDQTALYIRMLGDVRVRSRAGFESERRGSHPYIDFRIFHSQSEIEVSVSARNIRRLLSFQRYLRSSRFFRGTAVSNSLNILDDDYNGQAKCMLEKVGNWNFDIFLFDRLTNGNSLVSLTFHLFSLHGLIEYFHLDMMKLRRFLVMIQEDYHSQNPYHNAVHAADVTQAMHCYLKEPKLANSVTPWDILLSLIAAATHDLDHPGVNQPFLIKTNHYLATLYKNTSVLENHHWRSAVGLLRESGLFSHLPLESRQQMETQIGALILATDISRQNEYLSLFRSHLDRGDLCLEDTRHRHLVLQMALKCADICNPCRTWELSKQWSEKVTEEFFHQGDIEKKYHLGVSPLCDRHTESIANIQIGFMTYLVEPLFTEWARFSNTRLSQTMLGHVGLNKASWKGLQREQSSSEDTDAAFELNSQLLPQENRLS

For `COc1ccc(C(=O)Cc2c(Cl)cncc2Cl)c(OCC(=O)O)c1OC`, the inhibition in [1], in [3], in series [4], in series [5], in [6] and in series [7] was below 10% throughout. The inhibition in series [8], in [9] and in series [10] was below 10% throughout. The figures for the IC50 (with PBMC; in series [2]) were above 10000 nM and 3760 nM, respectively.
For `COc1ccc(C(=O)Cc2c(Cl)cncc2Cl)c(OC)c1OC`, the values for the IC50 (in the series on PBMC; in [2]) were 436 nM and 110 nM, respectively.
For `COc1ccc(C(=O)Cc2c(Cl)cncc2Cl)c(OCc2ccccc2)c1OC` the same measures were 159 nM and 63 nM.
For `COc1ccc(C(=O)Cc2c(Cl)cncc2Cl)c(OCCc2ccc(O)cc2)c1OC` the same measures were 30 nM and 8 nM.
For `COc1ccc(C(=O)Cc2c(Cl)cncc2Cl)cc1OC` the same measures were 11 nM and 13 nM.
As to `Nc1nc2c([nH]1)c(=O)n(CC1CC1)c(=O)n2CC1CC1` [CIPAMFYLLINE], the Activity entry in the series with Mustela putorius furo is reported as “Toxic”.
`COc1ccc(C(=O)Cc2c(Cl)cncc2Cl)c(OCCc2ccccc2)c1OC`: the half-inhibitory concentration (IC50) turned out to be 26 nM with PBMC and 15 nM in series [2].
The molecule `COc1ccc(C(=O)Nc2c(Cl)cncc2Cl)cc1OC1CCCC1` [PICLAMILAST] came in with a solubility at 1 h in series [11] of 190 µg/mL (≈ 498 µM). Also, the solubility is 1 µg/mL (≈ 2.62 µM) in series [12], 2000 µg/mL (≈ 5250 µM) in series [13] and 3300 µg/mL (≈ 8660 µM) in series [14].
As for `CCCNC(=O)COc1c(C(=O)Cc2c(Cl)cncc2Cl)ccc(OC)c1OC`, the inhibition in series [1] was below 10%; in the series with Mus musculus [18], “Dose-dependent effect”; in series [3] it was below 10%; in series [4], below 10%; in [5], below 10%; in series [6], below 10%. The inhibition in series [7], in [8], in series [9] and in series [10] was below 10% throughout. This molecule also yielded a solubility at 1 h in series [11] of 220 µg/mL (≈ 499 µM). The IC50 with PBMC stood at 16 nM; in series [2] it was 5 nM. For the same molecule, the AUC(0-t) at 48 h in series [15] stood at 5.45 ng·h/mL; in series [24], 49.2 ng·h/mL; in series [28], 100 ng·h/mL; in series [30], 14.9 ng·h/mL. In addition, the Cmax in [16] turned out to be 0.754 ng/mL; in series [23], 2.39 ng/mL; in series [25], 5.07 ng/mL; in series [26], 0.279 ng/mL. For the same molecule, the Activity entry in the series with Homo sapiens was “Non-toxic”. For the same molecule, the solubility at 24 h was 135 µg/mL in [17], 1300 µg/mL in series [19] and 5600 µg/mL in [31]. Moreover, the solubility in series [12] is 14 µg/mL (≈ 31.7 µM); in series [13], 6700 µg/mL (≈ 15200 µM); in series [14], 24000 µg/mL (≈ 54400 µM). Moreover, the entries for the “inhibition (INH)” value in the series on Mus musculus [20], with Mus musculus [21] and in the series on Mus musculus [22] were 33%, 100% and 91%, respectively. In addition, the MTD at 2 h in [27] and in series [29] was 1 mg/kg in each case.
`COc1ccc(C(=O)Nc2c(Cl)cncc2Cl)cc1OC`: the IC50 in the series with PBMC came to 19 nM; in series [2], 17 nM.
In the case of `COc1ccc(C(=O)Cc2c(Cl)c[n+]([O-])cc2Cl)c(OCC(=O)NCc2ccccc2)c1OC`, the concentration for half-maximal inhibition (IC50) with PBMC is 11 nM; in series [2] it was 5 nM.
As to `COc1ccc(C(=O)Cc2c(Cl)cncc2Cl)c(OCCc2ccc(C(=O)O)cc2)c1OC`, the IC50 came to 135 nM in the series on PBMC and 17 nM in series [2].
As for `CCOc1c(OC)ccc(C(=O)Cc2c(Cl)cncc2Cl)c1OC`, the IC50 amounted to 259 nM with PBMC and 81 nM in series [2].
